Assay results taken from ChEMBL document CHEMBL2086286, “Synthesis, antitumor, cytotoxic and antioxidant evaluation of some new pyrazolotriazines attached to antipyrine moiety” (Eur J Med Chem, 2012).
In brackets after ≈: the same amount, converted by molar mass. Several values for one entry are separate records, joined by “and”; a condition that tells them apart may be missing. Equal values may be shown once. Activity calls are given as the source filed them. The calls are words filed in the database; no cut-off is given here.

Legend:
Vero = experiment: Cytotoxicity against African green monkey Vero cells after 96 hrs by MTT assay; assay type: cell-based; conditions: Chlorocebus sabaeus
WI-38 = experiment: Cytotoxicity against human WI38 cells after 96 hrs by MTT assay; assay type: functional, cell-based; conditions: WI-38, 96 h
HepG2 = experiment: Cytotoxicity against human HepG2 cells after 96 hrs by MTT assay; assay type: functional, cell-based; conditions: HepG2, 96 h
[1] = Cytotoxicity against mouse EAC after 2 hrs by trypan blue staining based hemocytometer analysis; assay type: functional, Ehrlich; conditions: for IC50: ehrlich
Summary of the method: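 Ehrlich ascites cells aspirated aseptically from the peritoneal cavity of a donor animal. Held in RPMI with 10% FBS at 37 °C, 5% CO2 for 2 h with compound at 25, 50 and 100 µg, final DMSO 0.1%. Dead cells counted by trypan blue staining on a hemocytometer; DMSO-only control viability exceeded 95%. 5-Fluorouracil as reference.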

MCF7 = experiment: Cytotoxicity against human MCF7 cells after 96 hrs by MTT assay; assay type: functional, cell-based; conditions: MCF7, 96 h
[2] = Antioxidant activity assessed as ABTS free radical scavenging activity at 1 mg/mL by spectroscopic analysis; assay type: functional
Summary of the method: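 ABTS radical cation generated by reacting ABTS with MnO2 (25 mg/mL) in phosphate buffer pH 7, then centrifuged and filtered. Absorbance read at 734 nm before and after adding test sample (1 mg/mL in MeOH/buffer 1:1). % inhibition = [A(control) − A(test)]/A(control) × 100. Ascorbic acid (2 mM) as positive control; solvent blank without ABTS.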

Nucleic Acid = experiment: Protective activity against bleomycin-iron complex-induced DNA damage at 0.1 mg/ml after 1 hr; assay type: nucleic-acid assay
Summary of the method: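 Final reaction mixture: DNA 0.2 mg/mL, bleomycin 0.05 mg/mL, FeCl3 0.025 mM, MgCl2 5 mM, KH2PO4/KOH pH 7.0 30 mM, and test sample 0.1 mg/mL (in MeOH) or ascorbic acid 0.24 mM. Incubated 1 h at 37 °C, stopped with EDTA. DNA damage measured by adding 1% TBA and 25% HCl, heating 15 min at 80 °C, then reading absorbance.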

Row | SMILES | IC50 (Vero) | IC50 (WI-38) | IC50 (HepG2) | ED25 [1] | ED50 [1] | ED100 [1] | IC50 [1] | IC50 (MCF7) | inhibition [2] | Activity (Nucleic Acid)
1 | O=c1[nH]cc(F)c(=O)[nH]1 [FLUOROURACIL] | 6.4 µg/mL (≈ 49.2 µM) | 4 µg/mL (≈ 30.8 µM) | 9.1 µg/mL (≈ 70 µM) | 32.26 µg | 38.6 µg | 68 µg | 97.3 µg | 2.5 µg/mL (≈ 19.2 µM) |  | 
2 | Cc1[nH]nc(N)c1/N=N/c1c(C)n(C)n(-c2ccccc2)c1=O | 80.3 µg/mL (≈ 258 µM) | 73.1 µg/mL (≈ 235 µM) | 79.1 µg/mL (≈ 254 µM) | 1.71 µg |  | 79.3 µg | 97 µg and 58 µg | 84.7 µg/mL (≈ 272 µM) | 28.4% | 
3 | Cc1[nH]nc(NN=C(C#N)C#N)c1/N=N/c1c(C)n(C)n(-c2ccccc2)c1=O | 209 µg/mL (≈ 537 µM) | 197 µg/mL (≈ 508 µM) | 183 µg/mL (≈ 470 µM) | 27.85 µg |  | 64 µg | 94.3 µg | 221 µg/mL (≈ 570 µM) | 17.2% | 
4 | Cc1nn2c(N)c(-c3nc4ccccc4s3)nnc2c1/N=N/c1c(C)n(C)n(-c2ccccc2)c1=O | 244 µg/mL (≈ 491 µM) | 199 µg/mL (≈ 400 µM) | 225 µg/mL (≈ 454 µM) | 26.63 µg |  | 64 µg | 93.8 µg and 49 µg | 186 µg/mL (≈ 374 µM) | 17.2% | 
5 | O=C1O[C@H]([C@@H](O)CO)C(O)=C1O |  |  |  |  |  |  |  |  | 92.3% | 
6 | CC(=O)C(=NNc1n[nH]c(C)c1/N=N/c1c(C)n(C)n(-c2ccccc2)c1=O)C(C)=O | 199 µg/mL (≈ 472 µM) | 189 µg/mL (≈ 446 µM) | 174 µg/mL (≈ 412 µM) | 15.59 µg |  | 70 µg | 95 µg and 54.1 µg | 214 µg/mL (≈ 507 µM) | 25.8% | 
7 | Cc1nn2c(nnc3c(N)c(C#N)c(N)nc32)c1/N=N/c1c(C)n(C)n(-c2ccccc2)c1=O | 220 µg/mL (≈ 485 µM) | 303 µg/mL (≈ 667 µM) | 203 µg/mL (≈ 448 µM) | 62.53 µg |  | 40.6 µg |  | 419 µg/mL (≈ 922 µM) | 8.28% | 
8 | CC(=N)/C(C#N)=N\Nc1c(C)n(C)n(-c2ccccc2)c1=O | 10 µg/mL (≈ 33.7 µM) | 13.8 µg/mL (≈ 46.6 µM) | 8.3 µg/mL (≈ 28 µM) | 0.46 µg |  | 97.2 µg | 100 µg | 15.1 µg/mL (≈ 51 µM) | 80.9% | Active
9 | CC(=N)c1nnc2c(/N=N/c3c(C)n(C)n(-c4ccccc4)c3=O)c(C)nn2c1N | 164 µg/mL (≈ 406 µM) | 175 µg/mL (≈ 433 µM) | 139 µg/mL (≈ 343 µM) | 14.38 µg |  | 70.1 µg | 95.5 µg and 55 µg | 152 µg/mL (≈ 375 µM) | 24.4% | 
10 | Cc1nn2c(N)c(C#N)nnc2c1/N=N/c1c(C)n(C)n(-c2ccccc2)c1=O | 301 µg/mL (≈ 775 µM) | 377 µg/mL (≈ 971 µM) | 254 µg/mL (≈ 654 µM) | 34.26 µg |  | 62 µg | 91.9 µg and 42.8 µg | 452 µg/mL (≈ 1160 µM) | 15.9% | 
11 | Cc1[nH]nc(NN=C2C(=O)CCCC2=O)c1/N=N/c1c(C)n(C)n(-c2ccccc2)c1=O | 24.8 µg/mL (≈ 57.1 µM) | 19.8 µg/mL (≈ 45.6 µM) | 16.2 µg/mL (≈ 37.3 µM) | 0.88 µg |  | 80 µg | 98.8 µg and 63.3 µg | 29.9 µg/mL (≈ 68.8 µM) | 40% | Active
12 | Cc1nn2c3c(nnc2c1/N=N/c1c(C)n(C)n(-c2ccccc2)c1=O)C(=O)CCC3 | 61.1 µg/mL (≈ 147 µM) | 53 µg/mL (≈ 127 µM) | 55.3 µg/mL (≈ 133 µM) | 0.67 µg |  | 91.4 µg | 99 µg and 80.2 µg | 68.2 µg/mL (≈ 164 µM) | 52.5% | Active
13 | CCOC(=O)/C(C#N)=N/Nc1n[nH]c(C)c1/N=N/c1c(C)n(C)n(-c2ccccc2)c1=O | 179 µg/mL (≈ 412 µM) | 169 µg/mL (≈ 389 µM) | 153 µg/mL (≈ 352 µM) | 22.53 µg |  | 68.7 µg | 94.9 µg and 49.8 µg | 150 µg/mL (≈ 344 µM) | 21.6% | 
14 | CC(=O)c1nnc2c(/N=N/c3c(C)n(C)n(-c4ccccc4)c3=O)c(C)nn2c1C | 33.1 µg/mL (≈ 81.8 µM) | 40.3 µg/mL (≈ 99.6 µM) | 39.3 µg/mL (≈ 97.2 µM) | 11.01 µg |  | 73.9 µg | 96.7 µg and 55.5 µg | 30.6 µg/mL (≈ 75.7 µM) | 27.5% | 
15 | Cc1nn2c(nnc3c(C)n[nH]c32)c1/N=N/c1c(C)n(C)n(-c2ccccc2)c1=O | 276 µg/mL (≈ 687 µM) | 311 µg/mL (≈ 772 µM) | 210 µg/mL (≈ 521 µM) | 34.69 µg |  | 61 µg | 92.1 µg and 43 µg | 411 µg/mL (≈ 1020 µM) | 16.1% | 
16 | Cc1[nH]nc(-n2nc(C(=O)c3ccccc3)sc2=N)c1/N=N/c1c(C)n(C)n(-c2ccccc2)c1=O | 210 µg/mL (≈ 421 µM) | 171 µg/mL (≈ 343 µM) | 186 µg/mL (≈ 373 µM) | 39.36 µg |  | 60.5 µg | 90.7 µg | 210 µg/mL (≈ 420 µM) | 15.7% | 
17 | Cc1[nH]nc(N/N=C(\C#N)c2nc3ccccc3s2)c1/N=N/c1c(C)n(C)n(-c2ccccc2)c1=O | 181 µg/mL (≈ 364 µM) | 169 µg/mL (≈ 341 µM) | 179 µg/mL (≈ 360 µM) | 11.17 µg |  | 70.8 µg | 95 µg and 56.4 µg | 164 µg/mL (≈ 330 µM) | 19.3% | 
18 | CC1=NNC(=O)/C1=N/Nc1n[nH]c(C)c1/N=N/c1c(C)n(C)n(-c2ccccc2)c1=O | 214 µg/mL (≈ 508 µM) | 300 µg/mL (≈ 713 µM) | 202 µg/mL (≈ 480 µM) | 26.63 µg |  | 63.3 µg | 93 µg and 45.5 µg | 393 µg/mL (≈ 935 µM) | 16.1% | 
19 | CC(=N)/C(C#N)=N\Nc1n[nH]c(C)c1/N=N/c1c(C)n(C)n(-c2ccccc2)c1=O | 735 µg/mL (≈ 1820 µM) | 70.2 µg/mL (≈ 174 µM) | 70.8 µg/mL (≈ 175 µM) | 1.3 µg |  | 80 µg | 97.5 µg and 60.1 µg | 69 µg/mL (≈ 171 µM) | 28.6% | 
20 | Cc1[nH]nc(N/N=C(\SC#N)C(=O)c2ccccc2)c1/N=N/c1c(C)n(C)n(-c2ccccc2)c1=O | 96.8 µg/mL (≈ 194 µM) | 92.8 µg/mL (≈ 186 µM) | 95.3 µg/mL (≈ 191 µM) | 26.92 µg |  | 65.2 µg | 94.3 µg and 48.1 µg | 101 µg/mL (≈ 202 µM) | 17.6% | Active
21 | Cc1[nH]nc(N/N=C(/C#N)C(N)=C(C#N)C#N)c1/N=N/c1c(C)n(C)n(-c2ccccc2)c1=O | 212 µg/mL (≈ 467 µM) | 176 µg/mL (≈ 387 µM) | 148 µg/mL (≈ 325 µM) | 64.48 µg |  | 38 µg |  | 192 µg/mL (≈ 422 µM) | 9.86% | 
22 | CCOC(=O)c1nnc2c(/N=N/c3c(C)n(C)n(-c4ccccc4)c3=O)c(C)nn2c1N | 284 µg/mL (≈ 653 µM) | 367 µg/mL (≈ 843 µM) | 268 µg/mL (≈ 616 µM) | 28.02 µg |  | 65.3 µg | 94 µg and 47 µg | 420 µg/mL (≈ 965 µM) | 17.6% | 
